Here are results for one compound from ChEMBL document CHEMBL4052661, “Structure Based Design of N-(3-((1H-Pyrazolo[3,4-b]pyridin-5-yl)ethynyl)benzenesulfonamides as Selective Leucine-Zipper and Sterile-α Motif Kinase (ZAK) Inhibitors” (J Med Chem, 2017).

The nature of series [1]: Oral bioavailability in Sprague-Dawley rat at 10 mg/kg by HPLC/MS analysis. It counts as ADME, organism-based. The following applies: in vivo. Put shortly: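 Sprague-Dawley rats given a single oral dose of 10 mg/kg; plasma exposure (AUC), half-life and oral bioavailability derived.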
Series [2] has as its target Serine/threonine-protein kinase B-raf (Homo sapiens, UniProt P15056, V600E). The experiment in a line: Inhibition of recombinant human B-RAF V600E mutant using Ser/Thr3 as substrate after 1 hr by FRET-based Z'-Lyte assay.
Series [3] deals with Mast/stem cell growth factor receptor Kit (Homo sapiens, UniProt P10721, L576P). The experiment in a line: Binding affinity to partial length human KIT L576P mutant expressed in Escherichia coli BL21 by active-site-dependent competition assay. In short, it runs like this:
(§1)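 Active-site-dependent competition binding (KINOMEscan) run by an outside service across a panel of 468 kinases (403 nonmutated, 65 mutated); reported as binding constant Kd.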

The target in series [4] is Mast/stem cell growth factor receptor Kit (Homo sapiens, UniProt P10721, V559D). The experiment in a line: Binding affinity to partial length human KIT V559D mutant expressed in Escherichia coli BL21 by active-site-dependent competition assay. In short, it runs like this: as §1
Series [5] addresses T1, Dual specificity mitogen-activated protein kinase kinase 5 (Homo sapiens, UniProt Q13163).
T1 sequence (Q13163 whole entry): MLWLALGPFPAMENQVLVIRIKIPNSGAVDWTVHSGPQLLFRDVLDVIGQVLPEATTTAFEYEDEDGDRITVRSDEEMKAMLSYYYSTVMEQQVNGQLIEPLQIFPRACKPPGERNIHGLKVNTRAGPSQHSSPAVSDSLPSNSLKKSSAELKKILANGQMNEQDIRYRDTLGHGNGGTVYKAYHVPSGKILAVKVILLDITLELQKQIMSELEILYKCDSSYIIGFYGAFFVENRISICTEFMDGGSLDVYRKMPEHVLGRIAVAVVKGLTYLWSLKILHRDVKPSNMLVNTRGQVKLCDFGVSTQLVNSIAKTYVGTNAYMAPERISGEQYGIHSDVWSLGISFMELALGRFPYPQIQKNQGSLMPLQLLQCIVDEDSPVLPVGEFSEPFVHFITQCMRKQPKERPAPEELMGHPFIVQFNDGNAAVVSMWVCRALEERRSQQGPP
Briefly: Binding affinity to partial length human MEK5 expressed in HEK293 cells by active-site-dependent competition assay. It is filed as cell-based. Put shortly: as §1

The target of a further series is Aurora kinase B (Homo sapiens, UniProt Q96GD4). The experiment in a line: Inhibition of partial length human AURKB expressed in HEK293 cells assessed as remaining activity at 1 uM after 1 hr by KINOMEscan method. It is filed as cell-based. In short, it runs like this:
(§2)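 Active-site-dependent competition binding screen run by an outside provider across a 468-kinase panel (403 nonmutated, 65 mutated kinases).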

Series [6] has as its system Mast/stem cell growth factor receptor Kit (Homo sapiens), P10721 [L576P]. The experiment in a line: Inhibition of partial length human KIT L576P mutant expressed in Escherichia coli BL21 assessed as remaining activity at 1 uM after 1 hr by KINOMEscan method. Put shortly:
as §2

For series [7], the target named is T2, Dual specificity mitogen-activated protein kinase kinase 5 (Homo sapiens) (UniProt Q13163).
T2 sequence (whole entry): T1 sequence (Q13163 whole entry)
The experiment in a line: Inhibition of partial length human MEK5 expressed in HEK293 cells assessed as remaining activity at 1 uM after 1 hr by KINOMEscan method. It counts as cell-based. Put shortly:
as §2

Series [8] addresses Serine/threonine-protein kinase SIK1 (Homo sapiens, UniProt P57059). Briefly: Inhibition of partial length human SIK expressed in Escherichia coli BL21 assessed as remaining activity at 1 uM after 1 hr by KINOMEscan method. Put shortly: as §2
Series [9] concerns the target Tyrosine-protein kinase Srms (Homo sapiens, UniProt Q9H3Y6). Briefly: Inhibition of partial length human SRMS expressed in HEK293 cells assessed as remaining activity at 1 uM after 1 hr by KINOMEscan method. It counts as cell-based. Put shortly: as §2
The species named for series [10] is Rattus norvegicus. Briefly: Inhibition of ZAK in Ang-2-induced rat H9c2 cells assessed as decrease in JNK phosphorylation by Western blot analysis.
In series [11] the test system is Rattus norvegicus. Briefly: Inhibition of myocardial hypertrophy in po dosed spontaneous hypertensive WKY rat model assessed as decrease in left ventricular mass at diastole administered for 4 continuous weeks. It is filed as functional, organism-based. Put shortly: (§3)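 Spontaneously hypertensive rats randomized into 3 groups given oral 0, 10 or 20 mg/kg/day for 4 continuous weeks; normotensive Wistar-Kyoto rats as reference; n = 6 per group. After sacrifice, left ventricles were collected to measure mass at diastole and systole; heart sections stained with hematoxylin and eosin for cardiomyocyte arrangement.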

For series [12], the system named is Rattus norvegicus. Briefly: Inhibition of myocardial hypertrophy in po dosed spontaneous hypertensive WKY rat model assessed as decrease in left ventricular mass at systole administered for 4 continuous weeks. It is filed as functional, organism-based. In short, it runs like this:
as §3

Series [13] has as its system Rattus norvegicus. Briefly: Inhibition of myocardial hypertrophy in po dosed spontaneous hypertensive WKY rat model assessed as decrease in JNK phosphorylation administered for 4 continuous weeks by Western blot method. It is filed as functional, organism-based. In short, it runs like this: (§4)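 Spontaneously hypertensive rats given oral 0, 10 or 20 mg/kg/day for 4 continuous weeks alongside normotensive Wistar-Kyoto controls; left ventricles harvested after sacrifice for Western blot analysis.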

Series [14] deals with Rattus norvegicus. Briefly: Inhibition of myocardial hypertrophy in po dosed spontaneous hypertensive WKY rat model assessed as decrease in p38 phosphorylation administered for 4 continuous weeks by Western blot method. It is filed as functional, organism-based. In short, it runs like this:
as §4

For series [15], the system named is Rattus norvegicus. The experiment in a line: Inhibition of myocardial hypertrophy in spontaneous hypertensive WKY rat model assessed as left ventricular mass at diastole at 20 mg/kg, po administered for 4 continuous weeks (reference value: 1.2 +/- 0.052 g). It is filed as functional. In short, it runs like this: as §3

Sequence of Mast/stem cell growth factor receptor Kit (Homo sapiens), P10721 [L576P] (P10721 whole entry L576P): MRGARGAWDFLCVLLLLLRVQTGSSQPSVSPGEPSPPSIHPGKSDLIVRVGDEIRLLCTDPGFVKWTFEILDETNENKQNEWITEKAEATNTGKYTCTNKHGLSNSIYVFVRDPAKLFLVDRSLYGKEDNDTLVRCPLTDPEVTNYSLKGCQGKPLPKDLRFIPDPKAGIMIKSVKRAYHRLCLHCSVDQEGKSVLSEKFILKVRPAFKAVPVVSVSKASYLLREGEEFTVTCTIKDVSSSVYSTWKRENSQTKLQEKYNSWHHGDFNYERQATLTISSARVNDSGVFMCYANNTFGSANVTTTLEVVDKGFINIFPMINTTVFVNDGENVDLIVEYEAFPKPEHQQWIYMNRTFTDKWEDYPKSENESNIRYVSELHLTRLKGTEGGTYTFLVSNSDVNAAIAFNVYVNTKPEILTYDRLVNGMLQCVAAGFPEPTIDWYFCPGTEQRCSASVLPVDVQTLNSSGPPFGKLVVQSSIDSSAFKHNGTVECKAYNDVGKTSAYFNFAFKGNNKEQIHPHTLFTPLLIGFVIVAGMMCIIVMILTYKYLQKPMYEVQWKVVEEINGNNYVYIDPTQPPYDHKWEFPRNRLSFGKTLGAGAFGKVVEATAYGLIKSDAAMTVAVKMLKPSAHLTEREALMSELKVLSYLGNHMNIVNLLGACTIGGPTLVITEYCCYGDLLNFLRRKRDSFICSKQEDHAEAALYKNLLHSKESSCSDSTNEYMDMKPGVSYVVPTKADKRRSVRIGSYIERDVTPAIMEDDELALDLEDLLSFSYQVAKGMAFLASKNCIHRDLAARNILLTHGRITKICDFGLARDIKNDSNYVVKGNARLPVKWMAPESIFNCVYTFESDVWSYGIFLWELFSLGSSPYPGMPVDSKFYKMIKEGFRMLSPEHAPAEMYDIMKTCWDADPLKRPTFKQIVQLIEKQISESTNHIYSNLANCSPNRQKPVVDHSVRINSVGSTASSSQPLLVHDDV
Sequence of Mast/stem cell growth factor receptor Kit (Homo sapiens, UniProt P10721, V559D) (P10721 26-976 V559D limits assumed): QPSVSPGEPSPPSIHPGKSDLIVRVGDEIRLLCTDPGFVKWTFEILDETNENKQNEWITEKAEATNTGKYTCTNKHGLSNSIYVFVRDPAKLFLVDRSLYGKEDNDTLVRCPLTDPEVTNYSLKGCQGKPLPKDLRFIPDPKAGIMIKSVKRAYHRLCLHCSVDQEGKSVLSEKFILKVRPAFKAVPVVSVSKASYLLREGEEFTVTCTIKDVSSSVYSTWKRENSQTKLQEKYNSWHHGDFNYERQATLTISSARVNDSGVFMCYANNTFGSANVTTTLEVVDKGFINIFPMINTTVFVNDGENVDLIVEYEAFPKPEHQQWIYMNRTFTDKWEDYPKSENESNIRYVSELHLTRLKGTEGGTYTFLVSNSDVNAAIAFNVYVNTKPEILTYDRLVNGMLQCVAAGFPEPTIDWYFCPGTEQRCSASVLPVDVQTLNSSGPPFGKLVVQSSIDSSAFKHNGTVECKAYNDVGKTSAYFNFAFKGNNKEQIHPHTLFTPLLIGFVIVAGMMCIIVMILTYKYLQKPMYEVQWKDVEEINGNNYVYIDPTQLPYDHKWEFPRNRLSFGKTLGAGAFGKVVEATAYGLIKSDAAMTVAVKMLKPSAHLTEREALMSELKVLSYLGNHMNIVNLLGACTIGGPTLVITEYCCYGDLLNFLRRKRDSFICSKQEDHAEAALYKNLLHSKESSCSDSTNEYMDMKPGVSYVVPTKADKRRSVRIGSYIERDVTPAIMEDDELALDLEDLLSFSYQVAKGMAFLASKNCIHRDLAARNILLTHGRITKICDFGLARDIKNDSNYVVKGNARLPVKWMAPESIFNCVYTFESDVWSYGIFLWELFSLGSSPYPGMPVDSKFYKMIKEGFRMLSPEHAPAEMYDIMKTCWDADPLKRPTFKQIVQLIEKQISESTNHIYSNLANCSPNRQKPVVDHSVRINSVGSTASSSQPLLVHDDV
Sequence of Aurora kinase B (Q96GD4 whole entry): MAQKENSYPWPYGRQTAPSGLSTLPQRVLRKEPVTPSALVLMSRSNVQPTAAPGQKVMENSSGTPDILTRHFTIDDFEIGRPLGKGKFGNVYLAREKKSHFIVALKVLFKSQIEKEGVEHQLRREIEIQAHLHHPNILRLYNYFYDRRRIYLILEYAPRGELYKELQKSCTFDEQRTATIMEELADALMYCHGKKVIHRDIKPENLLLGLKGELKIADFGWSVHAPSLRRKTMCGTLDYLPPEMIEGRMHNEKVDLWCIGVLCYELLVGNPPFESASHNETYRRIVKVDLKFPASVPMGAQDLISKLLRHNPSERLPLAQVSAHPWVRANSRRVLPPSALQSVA
Sequence of Serine/threonine-protein kinase SIK1 (P57059 whole entry): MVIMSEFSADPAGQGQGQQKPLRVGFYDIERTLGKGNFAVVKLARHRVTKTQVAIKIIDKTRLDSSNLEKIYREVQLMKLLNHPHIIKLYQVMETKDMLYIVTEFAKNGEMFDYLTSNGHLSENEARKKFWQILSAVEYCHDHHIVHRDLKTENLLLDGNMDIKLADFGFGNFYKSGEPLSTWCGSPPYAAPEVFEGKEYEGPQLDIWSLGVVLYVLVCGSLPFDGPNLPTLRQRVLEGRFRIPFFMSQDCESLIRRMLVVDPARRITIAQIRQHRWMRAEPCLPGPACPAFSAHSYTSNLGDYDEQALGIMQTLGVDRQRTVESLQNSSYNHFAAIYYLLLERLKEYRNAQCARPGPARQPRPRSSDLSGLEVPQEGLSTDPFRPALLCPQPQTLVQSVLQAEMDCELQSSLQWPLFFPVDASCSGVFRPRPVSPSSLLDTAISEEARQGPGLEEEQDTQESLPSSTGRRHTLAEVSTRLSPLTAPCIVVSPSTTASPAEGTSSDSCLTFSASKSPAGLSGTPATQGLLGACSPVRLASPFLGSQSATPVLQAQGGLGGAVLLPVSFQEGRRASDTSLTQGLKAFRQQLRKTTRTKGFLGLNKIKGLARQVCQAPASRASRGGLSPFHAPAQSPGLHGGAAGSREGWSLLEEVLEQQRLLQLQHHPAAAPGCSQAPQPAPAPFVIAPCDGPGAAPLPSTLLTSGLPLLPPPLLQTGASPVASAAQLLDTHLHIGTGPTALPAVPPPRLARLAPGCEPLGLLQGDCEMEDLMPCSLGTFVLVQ
Sequence of Mast/stem cell growth factor receptor Kit (Homo sapiens, UniProt P10721, L576P) (P10721 26-976 L576P limits assumed): as the sequence (P10721 26-976 V559D limits assumed) above, with D534V, L551P counted along it
Sequence of Serine/threonine-protein kinase B-raf (P15056 2-766 V600E limits assumed): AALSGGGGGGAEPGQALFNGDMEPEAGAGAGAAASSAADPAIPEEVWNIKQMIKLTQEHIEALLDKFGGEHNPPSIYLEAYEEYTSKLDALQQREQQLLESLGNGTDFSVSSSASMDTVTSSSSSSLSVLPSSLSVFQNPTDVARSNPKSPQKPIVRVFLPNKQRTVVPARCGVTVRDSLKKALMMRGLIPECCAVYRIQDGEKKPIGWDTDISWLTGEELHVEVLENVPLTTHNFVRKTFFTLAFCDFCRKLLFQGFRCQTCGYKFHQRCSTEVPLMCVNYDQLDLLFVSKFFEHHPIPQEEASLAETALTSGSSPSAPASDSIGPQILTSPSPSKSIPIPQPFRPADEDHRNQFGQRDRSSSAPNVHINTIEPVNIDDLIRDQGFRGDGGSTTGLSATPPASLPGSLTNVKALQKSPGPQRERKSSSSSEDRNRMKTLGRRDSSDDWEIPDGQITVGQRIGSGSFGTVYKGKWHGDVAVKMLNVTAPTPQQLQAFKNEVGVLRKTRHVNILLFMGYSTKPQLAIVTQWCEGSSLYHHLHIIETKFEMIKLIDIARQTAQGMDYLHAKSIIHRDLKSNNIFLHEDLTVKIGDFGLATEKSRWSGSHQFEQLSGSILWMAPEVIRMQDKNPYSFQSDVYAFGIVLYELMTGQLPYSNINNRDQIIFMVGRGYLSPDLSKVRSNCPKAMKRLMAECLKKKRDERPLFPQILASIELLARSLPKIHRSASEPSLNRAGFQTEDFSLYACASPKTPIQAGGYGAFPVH
Sequence of Tyrosine-protein kinase Srms (Q9H3Y6 whole entry): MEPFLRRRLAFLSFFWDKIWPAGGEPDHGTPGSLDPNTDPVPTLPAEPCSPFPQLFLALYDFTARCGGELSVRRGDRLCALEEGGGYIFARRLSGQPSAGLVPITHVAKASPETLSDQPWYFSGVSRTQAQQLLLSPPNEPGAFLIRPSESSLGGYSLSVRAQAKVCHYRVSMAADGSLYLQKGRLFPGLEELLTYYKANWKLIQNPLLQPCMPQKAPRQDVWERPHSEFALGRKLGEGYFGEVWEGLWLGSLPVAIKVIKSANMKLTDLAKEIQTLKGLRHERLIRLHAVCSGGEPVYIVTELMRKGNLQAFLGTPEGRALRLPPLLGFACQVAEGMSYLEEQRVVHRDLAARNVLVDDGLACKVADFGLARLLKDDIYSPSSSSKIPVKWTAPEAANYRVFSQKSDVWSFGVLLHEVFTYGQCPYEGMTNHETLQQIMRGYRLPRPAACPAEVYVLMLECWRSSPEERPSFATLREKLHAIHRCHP

For the compound `COc1n[nH]c2ncc(C#Cc3c(F)ccc(NS(=O)(=O)c4cccc(C#N)c4)c3F)cc12`, the bioavailability in series [1] was determined as 20%. Further, the IC50 in [2] was above 3000 nM. Further, the results for the dissociation constant (Kd) in series [3], in [4] and in series [5] were 210 nM, 180 nM and 88 nM, respectively. Further, the Activity on Aurora kinase B stood at 2.4%; in [6], 5.5%; in series [7], 0.9%; in series [8], 1.5%; in series [9] it was 3.9%; with Rattus norvegicus [15] it was 0.95 g. For the same compound, the inhibition result in the series filed under Rattus norvegicus [10], with Rattus norvegicus [11], with Rattus norvegicus [12], with Rattus norvegicus [13] and with Rattus norvegicus [14] was “Dose-dependent effect” throughout.
